From ChEMBL document CHEMBL1140765, “Synthesis and biological evaluation of 2-trifluoromethyl/sulfonamido-5,6-diaryl substituted imidazo[2,1-b]-1,3,4-thiadiazoles: a novel class of cyclooxygenase-2 inhibitors” (Bioorg Med Chem, 2008)

How the values were obtained:
[1] = target: T1, Prostaglandin G/H synthase 1 (Ovis aries) (UniProt P05979); test: Inhibition of ovine COX1 at 10 uM
T1 sequence (whole entry): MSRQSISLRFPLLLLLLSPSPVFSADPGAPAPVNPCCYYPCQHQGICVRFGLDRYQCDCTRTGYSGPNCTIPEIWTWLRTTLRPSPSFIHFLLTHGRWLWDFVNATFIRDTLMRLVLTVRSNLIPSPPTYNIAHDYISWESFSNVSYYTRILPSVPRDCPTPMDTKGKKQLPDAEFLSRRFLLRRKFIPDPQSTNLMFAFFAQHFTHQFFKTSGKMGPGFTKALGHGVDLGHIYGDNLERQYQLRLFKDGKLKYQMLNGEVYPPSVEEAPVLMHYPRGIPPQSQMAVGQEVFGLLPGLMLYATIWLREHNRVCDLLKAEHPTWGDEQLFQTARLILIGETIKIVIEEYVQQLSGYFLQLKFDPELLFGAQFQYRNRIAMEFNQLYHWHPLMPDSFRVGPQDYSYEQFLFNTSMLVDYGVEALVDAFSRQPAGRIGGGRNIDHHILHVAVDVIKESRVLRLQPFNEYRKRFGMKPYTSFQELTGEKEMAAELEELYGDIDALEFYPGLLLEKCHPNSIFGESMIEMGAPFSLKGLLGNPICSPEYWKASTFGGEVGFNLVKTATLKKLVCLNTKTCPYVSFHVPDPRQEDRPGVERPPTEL
Outline: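 Ovine COX-1 activity was measured with a colorimetric inhibitor assay kit that reads the enzyme's peroxidase component. Oxidized TMPD was monitored at 590 nm during reduction of PGG2 to PGH2. Runs were done in duplicate.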

[2] = target: T2, Prostaglandin G/H synthase 1 (Ovis aries, UniProt P05979); test: Inhibition of ovine COX1
T2 sequence (P05979 whole entry): T1 sequence (whole entry)
Outline: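 Ovine enzyme, colorimetric kit assay read through the peroxidase component: oxidised TMPD appearing during PGG2 to PGH2 reduction monitored at 590 nm; values reported as IC50 in µM, duplicate experiments.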

Rattus norvegicus [3] = test: Antiinflammatory activity in Albino rat assessed as reduction of carrageenan-induced paw edema volume at 10 mg/kg, po after 2 hrs; format: functional; parameters: scale not given: the % may be the effect or the level left
Outline: (§1)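 Male albino rats, six per group, were dosed orally. One hour later they received a subplantar injection of 0.05 mL of 1% carrageenan in 0.9% sterile solution into the left hind paw. Paw volume was read by digital plethysmometer at 0, 2 and 4 h. Percent reduction was calculated as (1 − treated/vehicle control edema volume) × 100, and values are given as mean ± SE.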

Rattus norvegicus [4] = test: Antiinflammatory activity in Albino rat assessed as reduction of carrageenan-induced paw edema volume at 10 mg/kg, po after 4 hrs; format: functional; parameters: scale not given: the % may be the effect or the level left; outline: as §1

Structure (SMILES) | inhibition [1] [%] | IC50 [2] [µM] | Activity (Rattus norvegicus [3]) [%] | Activity (Rattus norvegicus [4]) [%]
COc1ccc(-c2c(-c3ccc(S(C)(=O)=O)cc3)nc3sc(S(N)(=O)=O)nn23)cc1 | 13.3 | > 50 | 54.28 | 61.29
CSc1ccc(-c2nc3sc(C(F)(F)F)nn3c2-c2ccccc2)cc1 | 14.2 | – | 37.64 | 54.16
COc1ccc(-c2nc3sc(S(N)(=O)=O)nn3c2-c2ccc(OC)cc2)cc1 | 28.1 | – | 24.68 | 37.05
COc1ccc(-c2c(-c3ccc(F)cc3)nc3sc(S(N)(=O)=O)nn23)cc1 | 12.9 | – | 43.49 | 51.72
CS(=O)(=O)c1ccc(-c2nc3sc(C(F)(F)F)nn3c2-c2ccccc2)cc1 | 8.6 | > 50 | 46.73 | 70.09
COc1ccc(-c2nc3sc(C(F)(F)F)nn3c2-c2ccc(OC)cc2)cc1 | 15.5 | – | 38.03 | 48.78
COc1ccc(-c2c(-c3ccccc3)nc3sc(C(F)(F)F)nn23)cc1 | 30.6 | – | 29.62 | 42.32
Cc1ccc(-c2cc(C(F)(F)F)nn2-c2ccc(S(N)(=O)=O)cc2)cc1 [CELECOXIB] | – | – | 48.31 | 64.83
COc1ccc(-c2c(-c3ccc(SC)cc3)nc3sc(C(F)(F)F)nn23)cc1 | 10.5 | – | 42.38 | 66.16
